IC50, inhibition in vivo and Ratio IC50 data for 4 compounds are collected here from ChEMBL document CHEMBL2390866, “Novel pyrimidoazepine analogs as serotonin 5-HT(2A) and 5-HT(2C) receptor ligands for the treatment of obesity” (Eur J Med Chem, 2013).

Assay [1] has as its target 5-hydroxytryptamine receptor 6 (Homo sapiens, UniProt P50406). Description: Displacement of [3H]-LSD from human recombinant 5HT-6 receptor expressed in CHOK1 cell membranes after 60 mins. More on the design: species or system CHO-K1. Summed up: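 CHO-K1 membranes expressing human 5-HT6 incubated with 1 nM [3H]LSD for 60 min at 27 °C in 50 mM Tris-HCl pH 7.4 containing 4 mM CaCl2 and 0.1% ascorbic acid. Terminated by filtration on glass-fiber filters presoaked in 0.5% PEI. Methiothepin defined nonspecific binding.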

Assay [2] deals with T1, 5-hydroxytryptamine receptor 1A (Homo sapiens, UniProt P08908).
T1 sequence (P08908 whole entry): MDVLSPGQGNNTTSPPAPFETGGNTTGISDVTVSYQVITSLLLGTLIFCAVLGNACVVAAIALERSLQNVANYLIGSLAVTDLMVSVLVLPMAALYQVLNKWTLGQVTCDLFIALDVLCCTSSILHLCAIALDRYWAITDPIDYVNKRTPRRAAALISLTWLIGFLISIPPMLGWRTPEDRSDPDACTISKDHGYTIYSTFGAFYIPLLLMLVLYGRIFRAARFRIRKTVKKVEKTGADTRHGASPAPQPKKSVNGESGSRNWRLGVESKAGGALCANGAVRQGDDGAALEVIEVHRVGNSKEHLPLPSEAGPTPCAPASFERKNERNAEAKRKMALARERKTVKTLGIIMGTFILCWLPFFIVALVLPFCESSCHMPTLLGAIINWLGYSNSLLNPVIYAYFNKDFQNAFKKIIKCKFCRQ
In words: Displacement from [3H]8-OH-DPAT from human recombinant 5HT-1A receptor expressed in HEK293 cells after 120 mins. The format is cell-based. Summed up:
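Membranes from HEK293-EBNA cells stably expressing recombinant human 5-HT1A. Incubated with 2 nM [3H]8-OH-DPAT and test compound at a range of concentrations in 50 mM Tris-HCl pH 7.4 with 5 mM MgSO4.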

Assay [3] deals with Mus musculus. Description: Antiobesity activity in C57BL/6 mouse assessed as inhibition of body weight gain at 50 mg/kg, ip measured after 2 to 12 hrs relative to vehicle-treated control. The format is functional. The conditions noted are these: C57BL/6, ip, route intraperitoneal.
Assay [4] concerns the target T2, 5-hydroxytryptamine receptor 2A (Homo sapiens, UniProt P28223). In words: Antagonist activity at serotonin-activated human recombinant 5HT-2A receptor expressed in HEK293 cells assessed as decrease in intracellular calcium level after 5 mins measured for 1 min by fluorescence assay. The format is functional, cell-based. The conditions noted are these: read-out: EC50 (the source's name). The procedure, abridged:
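Cells were washed with HBSS/20 mM HEPES, then loaded 50 min with Fluo-4 NW dye in HBSS with 2.5 mM probenecid. Compound was added for 5 min at 37 °C, then serotonin; fluorescence followed 1 min. Run in duplicate or quadruplicate, repeated several times; IC50 by nonlinear regression.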

Assay [5] is described as follows: Displacement of [3H]-YM-09151-2 from cloned dopamine D4.2 receptor (unknown origin) expressed in Sf9 cells after 60 mins. More on the design: species or system Homo sapiens. Summed up:
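Sf9 membranes with cloned D4.2 receptor incubated with 0.2 nM [3H]YM-09151-2 for 60 min at 27 °C in 50 mM Tris-HCl pH 7.4, 5 mM MgCl2, 5 mM EDTA, 5 mM KCl, 1.5 mM CaCl2. Clozapine defined nonspecific binding. Filtered on glass-fiber filters presoaked in 0.3% PEI.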

The target of assay [6] is T2, 5-hydroxytryptamine receptor 2A. In words: Displacement of [3H]-ketanserin from human recombinant 5HT-2A receptor expressed in CHOK1 cell membranes after 60 mins. Also on record: species or system CHO-K1. Summed up:
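Buffer was 50 mM Tris-HCl pH 7.4 with 5 mM CaCl2 and 0.1% ascorbic acid. Test compound added at a range of concentrations.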

Assay [7] has as its target 5-hydroxytryptamine receptor 7 (Homo sapiens, UniProt P34969). Description: Displacement of [3H]-LSD from human recombinant 5HT-7 receptor expressed in CHOK1 cell membranes after 120 mins. Also on record: species or system CHO-K1. Summed up:
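CHO-K1 membranes expressing human 5-HT7 incubated with 3 nM [3H]LSD for 120 min at 27 °C in 50 mM Tris-HCl pH 7.4, 10 mM MgSO4, 0.5 mM EDTA. Filtered on glass-fiber filters presoaked in 0.3% PEI. Methiothepin defined nonspecific binding.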

A further assay has as its target D(2) dopamine receptor (Homo sapiens, UniProt P14416). Description: Displacement of [3H]-methylspiperone from dopamine D2L receptor (unknown origin) after 60 mins. The procedure, abridged: (§1)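 Receptor membranes incubated at 27 °C, 60 min for D2L and 30 min for D3, with [3H]methylspiperone (0.2 nM for D2L, 0.25 nM for D3) and test compound at a range of concentrations. Buffer was 50 mM Tris-HCl pH 7.4, 10 mM MgCl2, 1 mM EDTA, 120 mM NaCl. Nonspecific binding defined with haloperidol (D2) or GR103691 (D3). IC50 obtained by nonlinear regression.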

For a further assay, the target named is D(3) dopamine receptor (Homo sapiens, UniProt P35462). In words: Displacement of [3H]-methylspiperone from dopamine D3 receptor (unknown origin) after 30 mins. Summed up:
as §1

Assay [8] has as its system Mus musculus. In words: Antiobesity activity in C57BL/6 mouse assessed as inhibition of food intake at 50 mg/kg, ip measured after 2 to 12 hrs relative to vehicle-treated control. Type of assay: functional. The conditions noted are these: C57BL/6, ip, route intraperitoneal. Summed up:
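Male mice were acclimated 1 week at 23 ± 3 °C and 50 ± 20% humidity, then fasted 24 h. They were dosed once intraperitoneally with vehicle or compound: 50 mg/kg in C57BL/6, or 12.5, 25 or 50 mg/kg in B6.V-Lep^ob/J. Food intake was measured at 2, 6 and 12 h versus vehicle control.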

Assay [9] has as its target T3, 5-hydroxytryptamine receptor 2C (Homo sapiens, UniProt P28335).
T3 sequence (P28335 whole entry): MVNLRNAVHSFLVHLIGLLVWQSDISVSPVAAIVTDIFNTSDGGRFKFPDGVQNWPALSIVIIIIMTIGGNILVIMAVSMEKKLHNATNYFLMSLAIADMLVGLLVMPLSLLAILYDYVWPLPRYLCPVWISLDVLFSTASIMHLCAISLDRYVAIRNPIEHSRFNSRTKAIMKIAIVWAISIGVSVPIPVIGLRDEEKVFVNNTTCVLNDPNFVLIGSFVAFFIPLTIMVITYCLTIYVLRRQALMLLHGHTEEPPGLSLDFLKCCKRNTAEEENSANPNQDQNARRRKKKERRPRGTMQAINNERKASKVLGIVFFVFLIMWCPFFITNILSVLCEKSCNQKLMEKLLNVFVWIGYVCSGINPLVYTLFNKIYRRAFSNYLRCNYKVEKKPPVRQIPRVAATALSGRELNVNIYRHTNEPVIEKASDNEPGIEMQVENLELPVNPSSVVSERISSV
In words: Displacement of [3H]-mesulergine from human recombinant 5HT-2C receptor expressed in CHOK1 cell membranes after 30 mins. Also on record: species or system CHO-K1. The procedure, abridged:
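Frozen CHO-K1 membranes expressing recombinant human 5-HT2C incubated with 1 nM [3H]mesulergine in 50 mM Tris-HCl pH 7.4 containing 0.1% ascorbic acid and pargyline. Mianserin defined nonspecific binding.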

Assay [10] is filed under the species Homo sapiens. In words: Selectivity ratio of IC50 for human recombinant 5HT-2B receptor to IC50 for human recombinant 5HT-2A receptor.
Assay [11] deals with 5-hydroxytryptamine receptor 2B (Homo sapiens, UniProt P41595). In words: Displacement of […] from human recombinant 5HT-2B receptor.
Assay [12] concerns the target T4, Alpha-2A adrenergic receptor (Homo sapiens, UniProt P08913).
T4 sequence (P08913 whole entry): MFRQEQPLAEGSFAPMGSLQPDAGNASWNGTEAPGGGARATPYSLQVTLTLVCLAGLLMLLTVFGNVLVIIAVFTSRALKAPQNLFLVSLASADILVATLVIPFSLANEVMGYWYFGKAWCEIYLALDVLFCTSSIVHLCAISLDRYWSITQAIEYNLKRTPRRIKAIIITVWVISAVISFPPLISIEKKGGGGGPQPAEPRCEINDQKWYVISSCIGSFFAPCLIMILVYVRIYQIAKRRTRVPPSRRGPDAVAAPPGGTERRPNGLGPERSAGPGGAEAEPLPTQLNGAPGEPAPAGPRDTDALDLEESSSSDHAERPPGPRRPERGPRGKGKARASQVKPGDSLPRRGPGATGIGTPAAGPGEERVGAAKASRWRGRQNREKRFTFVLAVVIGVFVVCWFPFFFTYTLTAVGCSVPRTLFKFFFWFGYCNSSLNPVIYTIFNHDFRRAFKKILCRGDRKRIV
In words: Binding affinity to adrenergic alpha2A receptor (unknown origin).

Assay [13] deals with T5, Alpha-1A adrenergic receptor (Homo sapiens, UniProt P35348).
T5 sequence (P35348 whole entry): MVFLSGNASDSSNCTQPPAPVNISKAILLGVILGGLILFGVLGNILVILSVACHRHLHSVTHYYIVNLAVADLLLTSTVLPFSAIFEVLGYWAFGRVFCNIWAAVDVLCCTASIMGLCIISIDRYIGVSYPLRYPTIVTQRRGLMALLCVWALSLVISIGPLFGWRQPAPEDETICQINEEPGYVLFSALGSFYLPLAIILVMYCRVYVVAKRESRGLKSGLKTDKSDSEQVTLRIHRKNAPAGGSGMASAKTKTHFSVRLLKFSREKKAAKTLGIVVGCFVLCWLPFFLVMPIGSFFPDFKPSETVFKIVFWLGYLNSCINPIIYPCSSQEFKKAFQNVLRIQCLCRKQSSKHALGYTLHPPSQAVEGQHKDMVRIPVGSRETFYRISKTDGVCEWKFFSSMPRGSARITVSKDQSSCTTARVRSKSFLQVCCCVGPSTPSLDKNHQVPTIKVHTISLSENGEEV
Description: Binding affinity to adrenergic alpha1A receptor (unknown origin).

For assay [14], the species on record is Homo sapiens. In words: Selectivity ratio of IC50 for human recombinant 5HT-2B receptor to IC50 for human recombinant 5HT-2C receptor.
The target in assay [15] is T3, 5-hydroxytryptamine receptor 2C. Description: Antagonist activity at serotonin-activated human recombinant 5HT-2C receptor expressed in HEK293 cells assessed as decrease in intracellular calcium level after 5 mins measured for 1 min by fluorescence assay. The format is functional, cell-based. To be noted: read-out: EC50 (the source's name). The procedure, abridged:
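Intracellular calcium read on HEK293 cells stably expressing human receptor, seeded 10,000 cells/well and grown 24 h at 37 °C, 5% CO2. Cells were washed with HBSS/20 mM HEPES, then loaded 50 min with Fluo-4 NW dye in HBSS with 2.5 mM probenecid. Compound was added for 5 min at 37 °C, then serotonin; fluorescence followed 1 min. Run in duplicate or quadruplicate, repeated several times; IC50 by nonlinear regression.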

The subject of assay [16] is Mus musculus. In words: Antiobesity activity in C57BL/6 mouse assessed as inhibition of food intake at 5.6 mg/kg, ip measured after 2 to 12 hrs relative to vehicle-treated control. Type of assay: functional. The conditions noted are these: C57BL/6, ip, route intraperitoneal. Summed up:
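Male C57BL/6 mice acclimated 1 week (23 ± 3 °C, 50 ± 20% humidity), fasted 24 h, then given intraperitoneal vehicle or drug. Food intake measured over intervals of 2, 6 and 12 h and compared with vehicle control.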

The structures appear in SMILES notation.

Chain of 5-hydroxytryptamine receptor 7 (P34969 whole entry): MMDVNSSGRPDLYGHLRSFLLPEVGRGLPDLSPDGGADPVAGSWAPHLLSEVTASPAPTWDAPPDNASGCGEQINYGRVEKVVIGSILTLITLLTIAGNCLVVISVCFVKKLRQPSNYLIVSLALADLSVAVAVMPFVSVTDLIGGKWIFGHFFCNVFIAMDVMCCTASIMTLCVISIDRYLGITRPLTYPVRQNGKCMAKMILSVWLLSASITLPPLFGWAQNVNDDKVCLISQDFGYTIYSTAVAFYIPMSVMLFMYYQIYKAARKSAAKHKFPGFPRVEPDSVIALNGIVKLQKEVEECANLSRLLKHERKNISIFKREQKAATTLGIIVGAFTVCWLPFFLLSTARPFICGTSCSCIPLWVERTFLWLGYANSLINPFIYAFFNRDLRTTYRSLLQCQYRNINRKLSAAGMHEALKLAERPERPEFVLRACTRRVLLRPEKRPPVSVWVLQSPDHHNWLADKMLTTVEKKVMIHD
Chain of D(2) dopamine receptor (P14416 whole entry): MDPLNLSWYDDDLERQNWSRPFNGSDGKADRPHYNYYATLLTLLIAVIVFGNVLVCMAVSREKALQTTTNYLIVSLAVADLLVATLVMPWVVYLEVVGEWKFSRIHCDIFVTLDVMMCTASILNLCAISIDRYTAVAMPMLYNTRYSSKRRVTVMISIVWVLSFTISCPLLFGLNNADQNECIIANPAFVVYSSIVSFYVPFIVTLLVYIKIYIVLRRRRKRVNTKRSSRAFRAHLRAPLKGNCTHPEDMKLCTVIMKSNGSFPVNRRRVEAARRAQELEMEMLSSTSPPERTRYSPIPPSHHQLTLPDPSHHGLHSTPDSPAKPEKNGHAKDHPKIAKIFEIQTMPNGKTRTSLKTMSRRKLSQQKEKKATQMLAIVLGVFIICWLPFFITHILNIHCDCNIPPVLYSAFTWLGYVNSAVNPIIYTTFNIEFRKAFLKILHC
Chain of D(3) dopamine receptor (P35462 whole entry): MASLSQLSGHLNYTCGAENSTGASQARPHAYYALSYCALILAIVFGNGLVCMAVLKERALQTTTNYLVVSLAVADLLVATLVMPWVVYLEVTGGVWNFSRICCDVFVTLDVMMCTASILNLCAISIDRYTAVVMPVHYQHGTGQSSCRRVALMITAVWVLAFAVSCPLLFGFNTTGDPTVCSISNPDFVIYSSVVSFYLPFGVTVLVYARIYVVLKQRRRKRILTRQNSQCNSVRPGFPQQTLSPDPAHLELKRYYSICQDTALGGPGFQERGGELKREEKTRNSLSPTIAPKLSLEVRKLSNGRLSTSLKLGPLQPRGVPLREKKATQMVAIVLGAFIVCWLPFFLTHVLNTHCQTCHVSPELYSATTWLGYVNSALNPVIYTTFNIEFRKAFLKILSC
T2 sequence (P28223 whole entry): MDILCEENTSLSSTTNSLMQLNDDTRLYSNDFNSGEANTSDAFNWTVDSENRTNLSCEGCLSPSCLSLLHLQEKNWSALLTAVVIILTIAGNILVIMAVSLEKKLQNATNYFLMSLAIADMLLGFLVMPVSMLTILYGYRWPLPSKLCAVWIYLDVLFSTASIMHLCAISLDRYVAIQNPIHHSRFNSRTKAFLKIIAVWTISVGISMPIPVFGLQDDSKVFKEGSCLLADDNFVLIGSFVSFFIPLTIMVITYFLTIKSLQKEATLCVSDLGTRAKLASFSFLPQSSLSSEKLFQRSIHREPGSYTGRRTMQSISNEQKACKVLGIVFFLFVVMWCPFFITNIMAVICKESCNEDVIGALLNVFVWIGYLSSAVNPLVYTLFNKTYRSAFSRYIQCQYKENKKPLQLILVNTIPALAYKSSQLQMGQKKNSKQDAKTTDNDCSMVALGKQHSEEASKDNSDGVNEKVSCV
Chain of 5-hydroxytryptamine receptor 6 (P50406 whole entry): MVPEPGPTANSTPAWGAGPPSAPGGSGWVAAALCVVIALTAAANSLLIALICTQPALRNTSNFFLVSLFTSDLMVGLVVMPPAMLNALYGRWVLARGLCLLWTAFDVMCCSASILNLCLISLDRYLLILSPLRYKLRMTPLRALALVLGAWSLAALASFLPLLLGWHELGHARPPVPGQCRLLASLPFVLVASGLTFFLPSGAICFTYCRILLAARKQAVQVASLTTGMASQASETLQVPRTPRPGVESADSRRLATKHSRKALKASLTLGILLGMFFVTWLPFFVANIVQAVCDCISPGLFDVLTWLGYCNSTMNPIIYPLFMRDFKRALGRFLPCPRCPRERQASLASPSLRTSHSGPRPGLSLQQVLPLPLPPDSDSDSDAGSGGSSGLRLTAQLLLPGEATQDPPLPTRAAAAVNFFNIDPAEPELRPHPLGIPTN
Chain of 5-hydroxytryptamine receptor 2B (P41595 whole entry): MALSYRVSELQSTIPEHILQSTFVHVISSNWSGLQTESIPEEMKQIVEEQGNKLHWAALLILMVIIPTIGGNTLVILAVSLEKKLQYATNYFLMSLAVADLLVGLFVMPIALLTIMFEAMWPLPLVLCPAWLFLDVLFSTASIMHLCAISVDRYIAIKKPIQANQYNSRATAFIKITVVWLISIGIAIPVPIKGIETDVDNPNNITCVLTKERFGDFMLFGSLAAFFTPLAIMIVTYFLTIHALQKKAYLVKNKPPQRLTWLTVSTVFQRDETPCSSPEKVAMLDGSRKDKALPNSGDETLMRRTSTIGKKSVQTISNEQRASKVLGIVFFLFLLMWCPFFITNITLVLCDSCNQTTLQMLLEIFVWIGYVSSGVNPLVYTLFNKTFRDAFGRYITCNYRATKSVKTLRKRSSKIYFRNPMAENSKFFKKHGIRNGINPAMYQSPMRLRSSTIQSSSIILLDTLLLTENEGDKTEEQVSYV

With `Fc1cccc(Nc2nc(Cc3ccccc3)nc3c2CCNCC3)c1`, the IC50 in [1] stood at 22.2 nM; in assay [2], 1250 nM; in [4], 27.9 nM; in assay [5], 735 nM; in assay [6], 4.92 nM; in assay [7], 1060 nM. In addition, the values for the IC50 (on D(2) dopamine receptor; at D(3) dopamine receptor; in assay [9]) were 63.3 nM, 674 nM and 13.3 nM, respectively. In addition, the inhibition in vivo at 50 mg/kg was 68.9% in the assay on Mus musculus [3] and 69.4% in the assay with Mus musculus [8].

`c1ccc(Cc2nc3c(c(Nc4ccccc4)n2)CCNCC3)cc1`: the IC50 in assay [1] was 36.8 nM; in assay [2], 395 nM; in [5] it was 112 nM; in assay [6], 2.69 nM; in assay [11], 89 nM; in assay [12], over 10000 nM. For the same compound, the IC50 is 1560 nM in assay [7]; 1390 nM in [13]; 147 nM at D(2) dopamine receptor; 272 nM on D(3) dopamine receptor; 1.98 nM in assay [9]. In addition, the figures for the inhibition in vivo at 50 mg/kg with Mus musculus [3] and in the assay with Mus musculus [8] were 71.8% and 64.2%, respectively. Also, the Ratio IC50 was determined as 33.1 in the assay listed under Homo sapiens [10] and 44.9 in the assay listed under Homo sapiens [14].

Turning to `COc1cccc(Nc2nc(Cc3ccccc3)nc3c2CCNCC3)c1`, the IC50 in assay [1] came out at 30.4 nM; in [2] it was 823 nM; in assay [15], 9.2 nM; in assay [4] it was 77.6 nM; in assay [5], 549 nM; in assay [6] it was 84.4 nM. Moreover, the IC50 stood at 497 nM in [7], 163 nM at D(2) dopamine receptor, 941 nM on D(3) dopamine receptor and 37.3 nM in [9]. Also, the inhibition in vivo at 50 mg/kg with Mus musculus [3] was determined as 63.9%; in the assay with Mus musculus [8], 55.8%.

Regarding `Clc1cccc(N2CCNCC2)c1` [CHLOROPHENYLPIPERAZINE], the inhibition in vivo at 5.6 mg/kg in the assay on Mus musculus [16] is 13.1%.
